# From PubChem
# This excerpt belongs to a sample that is enriched for hits.
# IDH1 R132H inh – inhibitors of IDH1 R132H reductase, primary screen, biochemical, plate reader, single point. 70,000 tested, 0.18% active. Isocitrate dehydrogenase [NADP] cytoplasmic (Homo sapiens), O75874. diaphorase/resazurin fluorescence, 60 min. AID 624101, 2012. inhibition, % at 10 µM; in the data active means inhibition above about 34%;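 further: 0% = DMSO and 100% = no enzyme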
# T cruzi growth-1 – T. cruzi intracellular proliferation inhibitors, primary screen, cell-based, beta-gal Tulahuen parasites, NIH3T3 host, luminescence; AID 624255, 2012; inhibition, % at 8.34 µM; 77,000 tested, 5.9% active; T. cruzi beta-gal in NIH3T3, GalScreen luminescence, 90 h;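 active means mean inhibition above about 93%, with at least 55% of replicates each passing it, limit read from the data, passing the limit was not always enough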
# KDM4C inh – inhibitors of GASC-1 (KDM4C) histone demethylase, primary screen, biochemical, single concentration HTS; Lysine-specific demethylase 4C (Homo sapiens), Q9H3R0; GST-KDM4C 2-372, H3K9me3 peptide, LANCE TR-FRET; inhibition, % at 12.5 µM; 96,000 tested, 0.15% active; AID 720574, 2013;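 active means mean replicate inhibition above about 25%, with at least 55% of replicates also reaching it, limit read from the data, passing the limit was not always enough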
# Target sequence (Q9H3R0 2-372 limits assumed): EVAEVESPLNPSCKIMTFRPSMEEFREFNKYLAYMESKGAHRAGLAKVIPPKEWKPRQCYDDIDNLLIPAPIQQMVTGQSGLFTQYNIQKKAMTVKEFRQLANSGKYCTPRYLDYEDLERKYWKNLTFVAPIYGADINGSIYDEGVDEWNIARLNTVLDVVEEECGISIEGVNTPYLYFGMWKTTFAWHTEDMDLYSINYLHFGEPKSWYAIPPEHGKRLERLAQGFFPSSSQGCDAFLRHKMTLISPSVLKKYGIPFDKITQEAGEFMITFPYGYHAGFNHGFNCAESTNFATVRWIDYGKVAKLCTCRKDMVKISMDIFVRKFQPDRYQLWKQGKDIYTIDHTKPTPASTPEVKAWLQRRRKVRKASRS
#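 Compound: one test concentration per compound; Material: GST-GASC-1 enzyme fragment 2-372; Amount: GASC-1 enzyme at 10 nM final in reaction; Also added: H3K9me3 peptide substrate, Fe(II), 2-oxoglutarate; Technique: LANCE TR-FRET; Times: 30 min demethylation and 1 h detection at room temperature.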
# T cruzi growth-2 – T. cruzi intracellular proliferation inhibitors, confirmation, cell-based, NIH3T3 host, beta-gal parasite, luminescence, cherry-pick; AID 651739, 2012; T. cruzi beta-gal in NIH3T3, GalScreen luminescence, 90 h; inhibition, % at 8.35 µM; 5,600 tested, 72% active; shares compounds with T cruzi growth-1;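 active means mean replicate inhibition above about 95% and at least 55% of replicates individually reaching it, limit read from the data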
# T cruzi growth-3 – inhibitors of intracellular T. cruzi replication, confirmation, NIH3T3 host cells, beta-gal parasites, cherry-pick, set 2; shares compounds with T cruzi growth-1; T. cruzi beta-gal in NIH3T3, GalScreen luminescence, 90 h; inhibition, % at 2.09 µM; 5,600 tested, 21% active; AID 651740, 2012;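 active means mean inhibition above about 95%, with at least 55% of replicates also reaching it, limit read from the data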;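 further: plate controls were neutral control median for no effect and positive control median for full effect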
# NIH3T3 tox – cytotoxicity in mouse NIH/3T3 fibroblasts, confirmation, cytotoxicity control for T. cruzi proliferation inhibitor project, cell-based, cherry-pick, single point; cytotoxicity (signal decrease), % at 8.35 µM; AID 651742, 2012; NIH/3T3 viability, CellTiter-Glo ATP luminescence, 90 h; 5,600 tested, 14% active; shares compounds with T cruzi growth-1;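 active means mean signal decrease across replicates above about 35% based on untreated-well scatter, with enough replicates individually passing, limit read from the data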;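 further: 0% = median of neutral control wells and 100% = median of positive control wells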
# 3T3 cytotox 2 – NIH/3T3 fibroblast cytotoxicity, confirmation, cytotoxicity control, cell-based, cherry-pick, single point, set 2 | shares compounds with T cruzi growth-1 | NIH/3T3 viability, CellTiter-Glo ATP luminescence, 90 h | inhibition, % at 24.9 µM | 5,600 tested, 56% active;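 active means mean loss of cell viability signal at or above a set limit, and enough replicates individually reaching it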;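 further: 0% = median of neutral control wells and 100% = median of positive control wells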
# Numbers without * were called inactive; nt = no result given.
SMILES,IDH1 R132H inh,T cruzi growth-1,KDM4C inh,T cruzi growth-2,T cruzi growth-3,NIH3T3 tox,3T3 cytotox 2
O=C(Cc1ccccn1)N1CCCCN2[C@H](CO)[C@@H](c3ccc(C#Cc4ccccc4)cc3)[C@@H]2C1,nt,30,0,nt,nt,nt,nt
COc1ccc(C#Cc2ccc([C@@H]3[C@H](CO)N4CCCCN(C(=O)Cc5cccnc5)C[C@@H]34)cc2)cc1,nt,112*,-1,107*,90,39*,104*
CN1CCC2(c3cccc(O)c3)Cc3nc4ccccc4cc3CC2C1 (stereo unspecified),1,nt,nt,nt,nt,nt,nt
O=C(Cc1ccccn1)N1CCCCN2[C@H](CO)[C@@H](c3ccc(C#Cc4ccccc4)cc3)[C@H]2C1,nt,106*,1,97*,41,41*,106*
CCCC#Cc1ccc([C@@H]2[C@H]3CN(C(=O)Cc4ccccn4)CCCCN3[C@H]2CO)cc1,nt,49,0,nt,nt,nt,nt
CC(C)CC#Cc1ccc([C@@H]2[C@@H](CO)N3CCCCN(C(=O)Cc4ccccn4)C[C@@H]23)cc1,nt,75,1,nt,nt,nt,nt
CO[C@H]1[C@@H](O)[C@@H](C)O[C@@H](OC2CCC3(C)C(CC[C@@H]4[C@@H]3CCC3(C)C(C5=CC(=O)OC5)C(O)CC43O)C2)[C@@H]1O (stereo partly specified),3,nt,nt,nt,nt,nt,nt
O=C(Cc1ccncc1)N1CCCCN2[C@H](C1)[C@@H](c1ccc(C#CC3(O)CCCC3)cc1)[C@@H]2CO,nt,62,0,nt,nt,nt,nt
O=C(Cc1ccccc1)N1CCCCN2[C@H](CO)[C@H](c3ccc(C#CC4(O)CCCC4)cc3)[C@@H]2C1,nt,103*,-1,76,39,11,15
O=C(Cc1ccccn1)N1CCCCN2[C@@H](CO)[C@H](c3ccc(C#Cc4ccccc4)cc3)[C@@H]2C1,nt,114*,-2,109*,53,39*,105*
O=C(Cc1ccncc1)N1CCCCN2[C@@H](CO)[C@@H](c3ccc(C#CC4(O)CCCC4)cc3)[C@@H]2C1,nt,110*,0,26,-14,-17,-9
O=C(Cc1ccccc1)N1CCCCN2[C@@H](CO)[C@H](c3ccc(C#CC4(O)CCCC4)cc3)[C@@H]2C1,nt,109*,0,102*,28,11,33*
Cc1nn(Cc2cccc(C(=O)Nc3ccc4oc(=O)cc(C(F)(F)F)c4c3)c2)c(C)c1Cl,1,nt,nt,nt,nt,nt,nt
O=C(Cc1ccccc1)N1CCCCN2[C@H](C1)[C@@H](c1ccc(C#CC3(O)CCCC3)cc1)[C@@H]2CO,nt,15,0,nt,nt,nt,nt
O=C(Cc1cccnc1)N1CCCCN2[C@H](CO)[C@@H](c3ccc(/C=C/c4ccccc4)cc3)[C@H]2C1,nt,105*,-1,109*,73,33,104*
COC(=O)CC1(CC(=O)OC)C(=O)N(C)C(=O)N(C)C1=O,1,nt,nt,nt,nt,nt,nt
O=C(Cc1ccccc1)N1CCCCN2[C@@H](CO)[C@@H](c3ccc(C#CC4(O)CCCC4)cc3)[C@@H]2C1,nt,94,0,nt,nt,nt,nt
CO/C1=C/C(C)=C/[C@@H](C)[C@@H](O)[C@@H](C)C/C(C)=C/C=C\[C@H](OC)[C@@H]([C@@H](C)[C@@H](O)[C@H](C)[C@@]2(O)C[C@@H](O)[C@H](C)[C@@H](C(C)C)O2)OC1=O,1,nt,nt,nt,nt,nt,nt
O=C(Cc1ccccn1)N1CCCCN2[C@H](CO)[C@H](c3ccc(C#Cc4ccccc4)cc3)[C@H]2C1,nt,105*,-1,102*,62,52*,107*
CCOc1ccc(C(Nc2ccccc2)P2(=S)OCCCO2)cc1 (stereo unspecified),0,nt,nt,nt,nt,nt,nt
